# From ChEMBL document CHEMBL1150284, “Synthesis, characterization, and metabolic stability of porphyrin-peptide conjugates bearing bifunctional signaling sequences” (J Med Chem, 2008)
# Numbered stars: 1 amine (or outer) side, 2 acyl side, 3 side chain; on linkers, the order of the positions; unused ones are H or OH. Square brackets hold non-standard residues; d marks the D form. Peptide text beside a SMILES is read from it. * marks the point of attachment. X1 = O=C(COCC(=O)*)Nc1ccc(-c2c3nc(c(-c4ccccc4)c4ccc([nH]4)c(-c4ccccc4)c4nc(c(-c5ccccc5)c5ccc2[nH]5)C=C4)C=C3)cc1; NH(CH2CH2O)6CH2CO = O=C(COCCOCCOCCOCCOCCOCCN[*:1])[*:2]
# What was measured:
# [1] = test system: HEp-2; assay: Cytotoxicity against human HEp2 cells in dark; assay type: functional, cell-based
# How it was run: (§1)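 HEp2 cells (DMEM/Advanced MEM 50:50, 5% FBS) plated 10000/well, 36–48 h attachment; exposed to rising conjugate concentrations up to 100 µM overnight in dark. Viability by Cell Titer Blue fluorescence 520/584 nm, normalized to untreated (100%) and 0.2% saponin-treated (0%) cells.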
# [2] = test system: HEp-2; assay: Phototoxicity against human HEp2 cells on exposure of 1 J/cm'2 light; assay type: functional, cell-based; settings: HEp-2, light or radiation study
# How it was run: (§2)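 HEp2 cells plated as for dark assay, loaded with 0, 0.625, 1.25, 2.5, 5, 10 µM conjugate; medium swapped for one with 50 mM HEPES pH 7.4, cells on ice irradiated 20 min by 100 W halogen lamp through 610 nm long-pass filter and water IR filter (~1 J/cm2). Overnight incubation, then Cell Titer Blue viability read as in dark assay.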
# [3] = Drug uptake in human HEp2 cells at 10 uM; assay type: ADME, cell-based; settings: hep-2, 10 µM, TDE = time-dependent effect
# How it was run: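 HEp2 cells seeded 10000/well, grown 36 h, then given 10 µM conjugate (diluted from 10 mM water stock) for 0, 1, 2, 4, 8, 24 h. After PBS wash, lysis in 0.25% Triton X-100/PBS; conjugate read by fluorescence 440/650 nm, cell number by CyQuant.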
# [4] = Stability at pH 7.4 after 24 hrs; assay type: physicochemical; settings: buffer, pH 7.4, 24 h
# How it was run: (§3)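 Nonenzymatic hydrolysis: 100 µM conjugate in 50 mM PBS pH 7.4 or 50 mM acetate buffer pH 5.0, 37 °C for 24 h; products identified by MALDI-TOF MS with CCA matrix.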
# [5] = Stability at pH 5.0 after 24 hrs; assay type: physicochemical; settings: buffer, pH 5, 24 h; how it was run: as §3
# [6] = test system: HEp-2; assay: Phototoxicity against human HEp2 cells on exposure of 1 J/cm'2 light up to 10 uM; assay type: functional, cell-based; how it was run: as §2
# [7] = test system: HEp-2; assay: Cytotoxicity against human HEp2 cells in dark up to 100 uM; assay type: functional, cell-based; how it was run: as §1
Activity [3],Stability [4],Stability [5],SMILES,IC50 [1],IC50 [2],Activity [6],Activity [7]
tde,Stable,Stable,CC(C)[C@H](NC(=O)[C@H](CCCCN)NC(=O)[C@H](CCCNC(=N)N)NC(=O)[C@H](CCCCN)NC(=O)[C@H](CCCCN)NC(=O)[C@H](CCCCN)NC(=O)[C@@H]1CCCN1C(=O)[C@@H]1CCCN1C(=O)[C@H](C)NC(=O)COCCOCCOCCOCCOCCOCCNC(=O)COCC(=O)Nc1ccc(-c2c3nc(c(-c4ccccc4)c4ccc([nH]4)c(-c4ccccc4)c4nc(c(-c5ccccc5)c5ccc2[nH]5)C=C4)C=C3)cc1)C(=O)N[C@@H](CCC(=O)O)C(=O)N[C@@H](CC(=O)O)C(=O)N1CCC[C@H]1C(=O)N[C@@H](CCCNC(=N)N)C(=O)N[C@@H](CCCCN)C(=O)N[C@@H](CCCCN)C(=O)N[C@@H](CCCNC(=N)N)C(=O)N[C@@H](CCCNC(=N)N)C(=O)N[C@@H](CCC(N)=O)C(=O)N[C@@H](CCCNC(=N)N)C(=O)N[C@@H](CCCNC(=N)N)C(=O)N[C@@H](CCCNC(=N)N)C(=O)N1CCC[C@H]1C(=O)N1CCC[C@H]1C(=O)N[C@@H](CCC(N)=O)C(=O)NCC(=O)O (X1-[NH(CH2CH2O)6CH2CO]APPKKKRKVEDPRKKRRQRRRPPQG-OH),34 µM,7.5 µM,,
tde,Stable,Stable,CSCC[C@H](NC(=O)COCCOCCOCCOCCOCCOCCNC(=O)COCC(=O)Nc1ccc(-c2c3nc(c(-c4ccccc4)c4ccc([nH]4)c(-c4ccccc4)c4nc(c(-c5ccccc5)c5ccc2[nH]5)C=C4)C=C3)cc1)C(=O)NCC(=O)N[C@@H](CC(C)C)C(=O)NCC(=O)N[C@@H](CC(C)C)C(=O)N[C@@H](Cc1cnc[nH]1)C(=O)N[C@@H](CC(C)C)C(=O)N[C@@H](CC(C)C)C(=O)N[C@H](C(=O)N[C@@H](CC(C)C)C(=O)N[C@@H](C)C(=O)N[C@@H](C)C(=O)N[C@@H](C)C(=O)N[C@@H](CC(C)C)C(=O)N[C@@H](CCC(N)=O)C(=O)NCC(=O)N[C@@H](C)C(=O)N[C@@H](Cc1c[nH]c2ccccc12)C(=O)N[C@@H](CO)C(=O)N[C@@H](CCC(N)=O)C(=O)N[C@@H](C)C(=O)N1CCC[C@H]1C(=O)N1CCC[C@H]1C(=O)N[C@@H](CCCCN)C(=O)N[C@@H](CCCCN)C(=O)N[C@@H](CCCCN)C(=O)N[C@@H](CCCNC(=N)N)C(=O)N[C@@H](CCCCN)C(=O)N[C@H](C(=O)NCC(=O)O)C(C)C)C(C)C (X1-[NH(CH2CH2O)6CH2CO]MGLGLHLLVLAAALQGAWSQAPPKKKRKVG-OH),,,Not toxic,Not toxic
tde,Stable,Stable,CC[C@H](C)[C@H](NC(=O)[C@H](CCCCN)NC(=O)[C@@H](NC(=O)[C@H](CCC(N)=O)NC(=O)[C@H](CCCNC(=N)N)NC(=O)COCCOCCOCCOCCOCCOCCNC(=O)COCC(=O)Nc1ccc(-c2c3nc(c(-c4ccccc4)c4ccc([nH]4)c(-c4ccccc4)c4nc(c(-c5ccccc5)c5ccc2[nH]5)C=C4)C=C3)cc1)[C@@H](C)CC)C(=O)N[C@@H](Cc1c[nH]c2ccccc12)C(=O)N[C@@H](Cc1ccccc1)C(=O)N[C@@H](CCC(N)=O)C(=O)N[C@@H](CC(N)=O)C(=O)N[C@@H](CCCNC(=N)N)C(=O)N[C@@H](CCCNC(=N)N)C(=O)N[C@@H](CCSC)C(=O)N[C@@H](CCCCN)C(=O)N[C@@H](Cc1c[nH]c2ccccc12)C(=O)N[C@@H](CCCCN)C(=O)N[C@@H](CCCCN)C(=O)N[C@@H](C)C(=O)N1CCC[C@H]1C(=O)N1CCC[C@H]1C(=O)N[C@@H](CCCCN)C(=O)N[C@@H](CCCCN)C(=O)N[C@@H](CCCCN)C(=O)N[C@@H](CCCNC(=N)N)C(=O)N[C@@H](CCCCN)C(=O)N[C@H](C(=O)NCC(=O)O)C(C)C (X1-[NH(CH2CH2O)6CH2CO]RQIKIWFQNRRMKWKKAPPKKKRKVG-OH),53 µM,9.3 µM,,
